Assays:
[1] = target: T1, Aldehyde oxidase (Homo sapiens, UniProt Q06278); assay: Drug metabolism in human liver cytosol assessed as as AOX-mediated quinolone group metabolism at 10 uM after 30 mins by UPLC/Q-TOF MS analysis; type: ADME; conditions: 0.5 h
T1 sequence (Q06278 whole entry): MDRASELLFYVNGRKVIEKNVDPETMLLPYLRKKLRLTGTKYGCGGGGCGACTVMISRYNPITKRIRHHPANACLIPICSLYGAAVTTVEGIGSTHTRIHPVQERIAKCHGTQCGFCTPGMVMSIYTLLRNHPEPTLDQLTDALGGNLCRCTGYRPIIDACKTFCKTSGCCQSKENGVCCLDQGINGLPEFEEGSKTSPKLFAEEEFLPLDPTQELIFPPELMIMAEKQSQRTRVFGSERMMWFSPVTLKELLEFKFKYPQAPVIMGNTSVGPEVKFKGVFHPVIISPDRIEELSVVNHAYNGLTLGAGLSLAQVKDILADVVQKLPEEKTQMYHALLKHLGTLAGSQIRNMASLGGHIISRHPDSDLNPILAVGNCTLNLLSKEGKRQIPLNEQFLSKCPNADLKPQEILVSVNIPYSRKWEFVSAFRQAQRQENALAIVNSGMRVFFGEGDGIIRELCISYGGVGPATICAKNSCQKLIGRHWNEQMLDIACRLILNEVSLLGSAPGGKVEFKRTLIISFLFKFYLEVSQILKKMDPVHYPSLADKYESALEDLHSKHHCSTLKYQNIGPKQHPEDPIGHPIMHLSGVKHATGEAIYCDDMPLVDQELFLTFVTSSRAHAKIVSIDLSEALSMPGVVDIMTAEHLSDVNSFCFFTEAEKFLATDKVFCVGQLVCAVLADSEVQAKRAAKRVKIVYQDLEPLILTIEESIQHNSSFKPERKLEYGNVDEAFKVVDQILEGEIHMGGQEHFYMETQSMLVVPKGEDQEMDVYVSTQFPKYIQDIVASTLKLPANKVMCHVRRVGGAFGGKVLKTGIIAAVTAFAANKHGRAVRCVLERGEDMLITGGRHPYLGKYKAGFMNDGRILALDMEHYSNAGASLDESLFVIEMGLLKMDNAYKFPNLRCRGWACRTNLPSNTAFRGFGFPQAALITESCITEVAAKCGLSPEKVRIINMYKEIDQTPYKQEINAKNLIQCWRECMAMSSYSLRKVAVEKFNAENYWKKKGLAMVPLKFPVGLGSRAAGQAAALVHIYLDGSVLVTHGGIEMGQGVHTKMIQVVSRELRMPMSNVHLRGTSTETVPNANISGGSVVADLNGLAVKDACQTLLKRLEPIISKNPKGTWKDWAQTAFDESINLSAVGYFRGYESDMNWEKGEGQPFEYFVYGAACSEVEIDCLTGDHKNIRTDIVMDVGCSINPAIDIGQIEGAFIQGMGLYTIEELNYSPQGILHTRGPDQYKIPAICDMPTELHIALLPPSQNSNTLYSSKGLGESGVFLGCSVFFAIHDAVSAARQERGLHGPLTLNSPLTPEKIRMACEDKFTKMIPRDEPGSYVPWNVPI
Method in brief: (§1)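 Pooled human liver cytosol, 0.5 mg/mL protein, in 100 mM potassium phosphate pH 7.4; 3 min preincubation at 37 °C, then 10 μM substrate (final; DMSO 0.1% v/v). Quenched after 30 min with equal volume ice-cold acetonitrile, centrifuged, supernatant run by UPLC/Q-TOF MS in positive ion mode. Controls without substrate or with inactivated enzyme; duplicate incubations.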

[2] = target: T1, Aldehyde oxidase; assay: Drug metabolism in human liver cytosol assessed as AOX-mediated oxidative metabolite formation by measuring decrease in the liquid chromatography-mass spectrometry peak at 10 uM after 30 min by UPLC/Q-TOF MS analysis; type: ADME; conditions: 0.5 h; method in brief: as §1
[3] = target: T1, Aldehyde oxidase; assay: (§2) Drug metabolism in human liver cytosol assessed as AOX-mediated 2-fluoro-N-methyl-4-(3-oxo-7-(quinolin-7-ylmethyl)-3,4-dihydroimidazo[1,2-b][1,2,4]triazin-2-yl)benzamide metabolite formation by measuring LC-MS peak area of the metabolite at 10 uM after 30 min by UPLC/Q-TOF MS analysis; type: ADME; conditions: 0.5 h; method in brief: as §1
[4] = target: T1, Aldehyde oxidase; assay: as §2, with “mins in presence of menadione” for “min”; type: ADME; conditions: 0.5 h
Method in brief: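 Human liver cytosol (0.5 mg/mL protein) in 100 mM phosphate buffer preincubated 10 min at 37 °C with 100 μM menadione (DMSO 0.2% v/v final), then 10 μM substrate (final) added. Stopped at 30 min with equal volume ice-cold acetonitrile; metabolites detected by UPLC/Q-TOF MS. Inhibitor-free controls run alongside; duplicate incubations.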

[5] = Retention time of the compound by UPLC/Q-TOF MS analysis
Method in brief: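 HSS T3 column (1.8 μm, 100 × 2.1 mm) at 45 °C, 0.4 mL/min. Mobile phase: 5 mM ammonium acetate with 0.1% formic acid (A) and acetonitrile (B). Gradient 10% B for 1 min, to 65% B over 6 min, to 99% B over 0.5 min, held 1.5 min, back to 10% B. Positive-ion Q-TOF detection, m/z 80–1000.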

[6] = target: T1, Aldehyde oxidase; assay: Drug level in human liver cytosol treated with capmatinib assessed as AOX-mediated metabolite formation at 10 uM after 30 min by UPLC/Q-TOF MS analysis; type: ADME; conditions: 0.5 h; method in brief: as §1

Compound: OCCn1cc(-c2cnc3nnn(Cc4ccc5ncccc5c4)c3n2)cn1 [PF-04217903]
- Drug metabolism [1]: Metabolite_Detected
- Drug metabolism [2]: Metabolite_Detected

Compound: CNC(=O)c1ccc(-c2nn3c(Cc4ccc5ncccc5c4)cnc3[nH]c2=O)cc1F
- Drug metabolism [3]: 136000
- Drug metabolism [4]: 3220
- Retention time [5]: 3.63 min
- Drug metabolism [6]: Metabolite_Detected

Compound: Cn1cc(-c2ccc3ncc(Cc4ccc5ncccc5c4)n3n2)cn1
- Drug metabolism [2]: Metabolite_Detected

Compound: CNC(=O)c1ccc(-c2cnc3ncc(Cc4ccc5ncccc5c4)n3n2)cc1F [CAPMATINIB]
- Drug metabolism [2]: Metabolite_Detected

Compound: Cn1cc(-c2ccc3nnc(Sc4ccc5ncccc5c4)n3n2)cn1 [SGX-523]
- Drug metabolism [1]: Metabolite_Detected

Compound: Cn1cc(-c2ccc3nnc(C(F)(F)c4ccc5ncccc5c4)n3n2)cn1 [JNJ-38877605]
- Drug metabolism [1]: Metabolite_Detected

Source: ChEMBL document CHEMBL4049400, “Aldehyde Oxidase Mediated Metabolism in Drug-like Molecules: A Combined Computational and Experimental Study” (J Med Chem, 2017)
